In ChEMBL document CHEMBL1759943, “Design and synthesis of novel enhanced water soluble hydroxyethyl analogs of combretastatin A-4” (Bioorg Med Chem Lett, 2011):
Converted amounts (≈) assume the structure as drawn. Values belong to the compound of their own block, whether it stands above or below them.

Experiments:
B16 = test: Antiproliferative activity against mouse B16 cells after 72 hrs by MTT assay; format: functional, cell-based; details: B16, 72 h
Outline: (§1)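 Murine L1210 lymphoma and B16 melanoma cells in culture were given 72-h continuous exposure to compound, and viability was read by MTT assay. IC50 was taken as the readout.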

L1210 [1] = test: Antiproliferative activity against mouse L1210 cells after 72 hrs by MTT assay; format: functional, cell-based; details: L1210, 72 h; outline: as §1
NCI-H226 = test: Cytotoxicity against human NCI-H226 cells; format: functional; details: NCI-H226, read-out: pGI50 (converted)
ACHN = test: Cytotoxicity against human ACHN cells; format: functional
SF-268 = test: Cytotoxicity against human SF268 cells; format: functional
OVCAR-3 = test: Cytotoxicity against human OVCAR3 cells; format: functional
HCT-116 = test: Cytotoxicity against human HCT116 cells; format: functional
Mus musculus [2] = test: Toxicity in DBA2 mouse assessed as change in color and texture of kidney at 75 mg/kg, ip administered once daily on day 1, 5, 9, 13, 17; format: organism-based; design: dose 75 mg/kg, route intraperitoneal; details: in vivo
Outline: (§2)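 Healthy, non-tumor-bearing female DBA2 mice given 75 mg/kg on days 1, 5, 9, 13 and 17. Toxicity was judged at the end of the experiment from body weight change, blood cell counts, and the gross color and texture of the kidneys, liver and spleen.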

MDA-MB-435 [3] = test: Cytotoxicity against human MDA-MB-435 cells; format: functional, cell-based
LOX IMVI = test: Cytotoxicity against human LOXIMVI cells; format: functional
A498 = test: Cytotoxicity against human A498 cells; format: functional
IGROV-1 = test: Cytotoxicity against human IGROV1 cells; format: functional
NCI-H522 = test: Cytotoxicity against human NCI-H522 cells; format: functional
MCF7 = test: Cytotoxicity against human MCF7 cells; format: functional
NCI-H460 = test: Cytotoxicity against human NCI-H460 cells; format: functional
HCT-15 = test: Cytotoxicity against human HCT15 cells; format: functional
HOP-92 = test: Cytotoxicity against human HOP92 cells; format: functional
HOP-62 = test: Cytotoxicity against human HOP62 cells; format: functional
TK-10 = test: Cytotoxicity against human TK10 cells; format: functional
UACC-257 = test: Cytotoxicity against human UACC257 cells; format: functional; details: UACC-257, read-out: pGI50 (converted)
K562 = test: Cytotoxicity against human K562 cells; format: functional
SW-620 = test: Cytotoxicity against human SW620 cells; format: functional
KM12 = test: Cytotoxicity against human KM12 cells; format: functional
CAKI-1 = test: Cytotoxicity against human Caki1 cells; format: functional
HCC 2998 = test: Cytotoxicity against human HCC2998 cells; format: functional
SN12C = test: Cytotoxicity against human SN12C cells; format: functional
DU-145 = test: Cytotoxicity against human DU145 cells; format: functional
PC-3 = test: Cytotoxicity against human PC3 cells; format: functional
NCI-H23 = test: Cytotoxicity against human NCI-H23 cells; format: functional
MDA-MB-231 = test: Cytotoxicity against human MDA-MB-231 cells; format: functional
HL-60 = test: Cytotoxicity against human HL60 cells; format: functional
OVCAR-4 = test: Cytotoxicity against human OVCAR4 cells; format: functional
BT-549 = test: Cytotoxicity against human BT549 cells; format: functional
COLO 205 = test: Cytotoxicity against human COLO205 cells; format: functional
UACC-62 = test: Cytotoxicity against human UACC62 cells; format: functional
SK-OV-3 = test: Cytotoxicity against human SKOV3 cells; format: functional
EKVX = test: Cytotoxicity against human EKVX cells; format: functional
786-0 = test: Cytotoxicity against human 786-0 cells; format: functional
MDA-MB-435 [4] = test: Ratio of EC50 for disruption of interphase microtubule organization in rat A10 cells to IC50 for human MDA-MB-435 cells; format: functional
[5] = Cytotoxicity against human Hs 578T cells; format: functional
CCRF-CEM = test: Cytotoxicity against human CCRF-CEM cells; format: functional
Mus musculus [6] = test: Toxicity in DBA2 mouse assessed as change in blood cell count at 75 mg/kg, ip administered once daily on day 1, 5, 9, 13, 17; format: organism-based; design: dose 75 mg/kg, route intraperitoneal; details: in vivo; outline: as §2
SK-MEL-2 = test: Cytotoxicity against human SK-MEL-2 cells; format: functional
Mus musculus [7] = test: Toxicity in DBA2 mouse assessed as change in body weight at 75 mg/kg, ip administered once daily on day 1, 5, 9, 13, 17; format: organism-based; design: dose 75 mg/kg, route intraperitoneal; details: in vivo; outline: as §2
UO-31 = test: Cytotoxicity against human UO31 cells; format: functional
Mus musculus [8] = test: Toxicity in DBA2 mouse assessed as change in color and texture of liver at 75 mg/kg, ip administered once daily on day 1, 5, 9, 13, 17; format: organism-based; design: dose 75 mg/kg, route intraperitoneal; details: in vivo; outline: as §2
[9] = Cytotoxicity against human RXF 393NL cells; format: functional
NCI-H322M = test: Cytotoxicity against human NCI-H322M cells; format: functional
A10 = test: Disruption of microtubule organization in rat A10 cells assessed as loss of interphase microtubules; format: functional, cell-based
RPMI-8226 = test: Cytotoxicity against human RPMI8226 cells; format: functional
MDA-MB-468 = test: Cytotoxicity against human MDA-MB-468 cells; format: functional
SK-MEL-5 = test: Cytotoxicity against human SK-MEL-5 cells; format: functional
SF-295 = test: Cytotoxicity against human SF295 cells; format: functional
NCI/ADR-RES = test: Cytotoxicity against human NCI/ADR-RES cells; format: functional
OVCAR-5 = test: Cytotoxicity against human OVCAR5 cells; format: functional
M14 = test: Cytotoxicity against human M14 cells; format: functional
[10] = Aqueous solubility of the compound after 6 hrs; format: physicochemical
Outline: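 Solubility was measured with a modified filter-plate protocol, assay maximum 500 µM. Each compound had its own standard curve, diluted into 80:20 aqueous buffer:acetonitrile at 5% DMSO (v/v) final. The aqueous sample was mixed 6 h and centrifuged. Supernatant absorbance gave concentration from the standard curve.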

SK-MEL-28 = test: Cytotoxicity against human SK-MEL-28 cells; format: functional; details: SK-MEL-28, read-out: pGI50 (converted)
Mus musculus [11] = test: Toxicity in DBA2 mouse assessed as change in color and texture of spleen at 75 mg/kg, ip administered once daily on day 1, 5, 9, 13, 17; format: organism-based; design: dose 75 mg/kg, route intraperitoneal; details: in vivo; outline: as §2
MOLT-4 = test: Cytotoxicity against human MOLT4 cells; format: functional
L1210 [12] = test: Antitumor activity against mouse L1210 cells xenografted in DBA2 mouse assessed as reduction in tumor volume at 75 mg/kg, ip administered once daily on day 1, 3, 5, 7, 9, 11, 13, 15, 17 measured on day 19 relative to control; format: functional; design: scale not given: the % may be the effect or the level left; details: route intraperitoneal
Outline: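 Female DBA2 mice were inoculated with L1210 leukemia cells on the right flank. Compound was given ip at 75 mg/kg once on each of days 1, 3, 5, 7, 9, 11, 13, 15 and 17 after inoculation, in 100 µL injections; controls got vehicle alone. Tumor volume was compared with vehicle controls on day 19.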

U-251 = test: Cytotoxicity against human U251 cells; format: functional
HT-29 = test: Cytotoxicity against human HT-29 cells; format: functional
OVCAR-8 = test: Cytotoxicity against human OVCAR8 cells; format: functional
A549 = test: Cytotoxicity against human A549 cells; format: functional

IC50 (B16): > 100000 nM | IC50 (L1210 [1]): > 100000 nM
Compound: COc1cc(/C(=C/c2ccccc2)C(C)O)cc(OC)c1OC (stereo unspecified)

IC50 (B16): > 100000 nM | IC50 (L1210 [1]): 33500 nM
Compound: COc1cc(/C(=C/c2ccc(C)cc2)C(C)O)cc(OC)c1OC (stereo unspecified)

IC50 (B16): > 100000 nM | IC50 (L1210 [1]): > 100000 nM
Compound: COc1cc(/C(=C/c2ccc(Cl)cc2)C(C)O)cc(OC)c1OC (stereo unspecified)

IC50 (B16): > 100000 nM | IC50 (L1210 [1]): > 100000 nM
Compound: COc1cc(/C(=C/c2ccc(Br)cc2)C(C)O)cc(OC)c1OC (stereo unspecified)

IC50 (B16): > 100000 nM | IC50 (L1210 [1]): > 100000 nM
Compound: COc1cc(/C(=C/c2ccc([N+](=O)[O-])cc2)C(C)O)cc(OC)c1OC (stereo unspecified)

IC50 (B16): 17500 nM | IC50 (L1210 [1]): 3900 nM
Compound: COc1ccc(/C=C(/c2cc(OC)c(OC)c(OC)c2)C(C)O)cc1 (stereo unspecified)

IC50 (B16): > 100000 nM | IC50 (L1210 [1]): > 100000 nM
Compound: COc1cc(/C(=C/c2cccc([N+](=O)[O-])c2)C(C)O)cc(OC)c1OC (stereo unspecified)

IC50 (B16): 51500 nM | IC50 (L1210 [1]): 18500 nM
Compound: COc1cc(/C(=C/c2ccc(Cl)c(Cl)c2)C(C)O)cc(OC)c1OC (stereo unspecified)

IC50 (B16): > 100000 nM | IC50 (L1210 [1]): 69000 nM
Compound: COc1ccc(/C=C(/c2cc(OC)c(OC)c(OC)c2)C(C)O)cc1OC (stereo unspecified)

IC50 (B16): 16100 nM | IC50 (L1210 [1]): 4100 nM | EC50 (A10): 21200 nM | solubility at 6 h [10]: 479 µM (≈ 173 µg/mL)
Compound: COc1ccc(/C=C(/c2cc(OC)c(OC)c(OC)c2)C(C)O)cc1O (stereo unspecified)
GI50 (NCI-H226): > 100000 nM | GI50 (ACHN): 575 nM | GI50 (SF-268): 1000 nM | GI50 (OVCAR-3): 245 nM | GI50 (HCT-116): 479 nM | Activity (Mus musculus [2]): Non-toxic | GI50 (MDA-MB-435 [3]): 200 nM | IC50 (MDA-MB-435 [3]): 880 nM | GI50 (MDA-MB-435 [3]; read-out: pGI50 (converted)): 229 nM | GI50 (LOX IMVI): 891 nM | GI50 (A498): 759 nM | GI50 (IGROV-1): 851 nM | GI50 (NCI-H522): 457 nM | GI50 (MCF7): 389 nM | GI50 (NCI-H460): 490 nM | GI50 (HCT-15): 617 nM | GI50 (HOP-92): 209 nM | GI50 (HOP-62): 4070 nM | GI50 (TK-10): 4070 nM | GI50 (UACC-257): > 100000 nM | GI50 (K562): 550 nM | GI50 (SW-620): 363 nM | GI50 (KM12): 389 nM | GI50 (CAKI-1): 4570 nM | GI50 (HCC 2998): 2820 nM | GI50 (SN12C): 6610 nM | GI50 (DU-145): 1450 nM | GI50 (PC-3): 501 nM | GI50 (NCI-H23): 3720 nM | GI50 (MDA-MB-231): 2140 nM | GI50 (HL-60): 479 nM | GI50 (OVCAR-4): 4270 nM | GI50 (BT-549): 813 nM | GI50 (COLO 205): 27500 nM | GI50 (UACC-62): 468 nM | GI50 (SK-OV-3): 1020 nM | GI50 (EKVX): 5620 nM | GI50 (786-0): 4170 nM | Ratio (MDA-MB-435 [4]): 24 | GI50 [5]: 324 nM | GI50 (CCRF-CEM): 2450 nM | Activity (Mus musculus [6]): Non-toxic | GI50 (SK-MEL-2): 692 nM | Activity (Mus musculus [7]): Non-toxic | GI50 (UO-31): 2340 nM | Activity (Mus musculus [8]): Non-toxic | GI50 [9]: 324 nM | GI50 (NCI-H322M): 3980 nM | GI50 (RPMI-8226): 3470 nM | GI50 (MDA-MB-468): 501 nM | GI50 (SK-MEL-5): 417 nM | GI50 (SF-295): 1860 nM | GI50 (NCI/ADR-RES): 447 nM | GI50 (OVCAR-5): 5620 nM | GI50 (M14): 631 nM | GI50 (SK-MEL-28): > 100000 nM | Activity (Mus musculus [11]): Non-toxic | GI50 (MOLT-4): 4680 nM | Activity (L1210 [12]): 50% | GI50 (U-251): 575 nM | GI50 (HT-29): 4070 nM | GI50 (OVCAR-8): 1320 nM | GI50 (A549): 3020 nM

IC50 (B16): > 100000 nM | IC50 (L1210 [1]): 67500 nM
Compound: COc1ccc(/C=C(/c2cc(OC)c(OC)c(OC)c2)C(C)O)cc1[N+](=O)[O-] (stereo unspecified)

IC50 (B16): > 100000 nM | IC50 (L1210 [1]): > 100000 nM
Compound: COc1ccc(OC)c(/C=C(/c2cc(OC)c(OC)c(OC)c2)C(C)O)c1 (stereo unspecified)

IC50 (B16): 84000 nM | IC50 (L1210 [1]): 51500 nM
Compound: COc1cc(/C=C(/c2cc(OC)c(OC)c(OC)c2)C(C)O)cc(OC)c1OC (stereo unspecified)
